Measured values reported in article PMC5080318 (Cancer Chemotherapy and Pharmacology, 2016).
Read-outs that look alike come from different tables or passages of the source. Marks after values point to notes of the source that are not given here.

Assays:
[1] = tested on: solid tumors and hematological malignancies; conditions: cited from earlier work; for antitumor activity: phase I trials, solid tumors and hematological malignancies
[2] = phase I pharmacokinetics, plasma and urine; format: in vivo, human; conditions: for mean terminal half-life: range over doses
[3] = tested on: patients with advanced solid tumors; assay: phase I safety: adverse events
[4] = tested on: phosphorylated histone H3 (pHH3); conditions: in vitro; cited from earlier work
[5] = tested on: alpha-1-acid glycoprotein (AGP); conditions: preclinical; ref Boehringer Ingelheim, data on file; cited from earlier work
[6] = tested on: caspase-cleaved cytokeratin-18 (CK-18); assay: plasma caspase-cleaved CK-18; format: in vivo, human; conditions: both schedules
Outline: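 Plasma was drawn pre-dose and at 48, 72 and 120 h after the first two 24-h IV infusions in each schedule: Days 1 and 15 of a 4-week cycle, or Day 1 of a 3-week cycle. Further samples were taken pre-dose and at 120 h post-dose up to Cycle 6. Caspase-cleaved CK-18 was quantified by validated ELISA.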

advanced solid tumors = assay: antitumor activity; format: in vivo, human
[7] = tested on: HCT 116 colorectal cancer model; conditions: preclinical models; ref Boehringer Ingelheim; data on file; cited from earlier work
[8] = tested on: patients with advanced solid tumors; conditions: in vivo
[9] = tested on: patients with advanced solid tumors; assay: phase I dose escalation: DLT and MTD; format: in vivo
[10] = tested on: xenograft models of human non-small cell lung cancer, colon carcinoma, and pancreas carcinoma; conditions: cited from earlier work
tumor cell lines = conditions: 48 h following treatment; cited from earlier work
[11] = tested on: acute myeloid leukemia (AML); conditions: cited from earlier work; for complete response rate / febrile neutropenia / stomatitis: randomized phase II trial, elderly patients with AML
[12] = tested on: patients with advanced solid tumors; conditions: cited from earlier work

For `O=C(Nc1c[nH]nc1-c1nc2ccc(CN3CCOCC3)cc2[nH]1)NC1CC1` [AT9283], the antitumor activity [1] is given as “limited antitumor activity”.
In the case of `CC(C)NC(=O)[C@H]1CCC[C@H]1Nc1nc(Nc2ccc(C(=O)N(C)C3CCN(C)CC3)cc2)ncc1C(F)(F)F` [BI 811283], the “exposure to total BI 811283 (bound and unbound) in patients with higher AGP plasma concentrations” value ([2]; human, in vivo) is reported as “trend toward increased exposure”, the “time to maximum plasma concentration after start of infusion” value ([2]; human, in vivo, iv) is reported as 20 to 24 h and the “Cmax and AUC0–∞ versus dose” value ([2]; in vivo) is reported as “increased in a dose-dependent manner”. The “fraction excreted in urine” value ([2]; in vivo) was 4 to 12 % of the administered dose, the “time after end of infusion in which most of the compound was eliminated” value ([2]; in vivo) was ≤ 6 h and the mean terminal half-life ([2]; schedule A) was 11.4 to 30.5 h. The mean terminal half-life ([2]; schedule B) was 10.1 to 27.0 h, the “deaths considered related to the study treatment” value ([3]; 22 patients with fatal AEs) was “None” and the “drug-related Alopecia, grade All” value ([3]; Schedule B, Total (N = 58)) was 12 (20.7) n (%). For the same compound, the “patients with SAEs regarded as drug related” value (“patients with SAEs regarded” for short) ([3]; all patients) was “Thirteen”, the “patients with fatal AEs” value ([3]; all patients, n = 22) was 18.2% and the “patients with serious AEs (SAEs)” value ([3]; all patients, n = 61) was 50.4%. For the same compound, the “drug-related SAE febrile neutropenia” value ([3]; all patients, most common drug-related SAE) was “seven”, the “patients with SAEs regarded” value ([3]; schedule A, n = 3) was 4.8% and the “patients with fatal AEs” value ([3]; schedule A, n = 10) was 15.9%. For the same compound, the “patients with serious AEs (SAEs)” value ([3]; schedule A, n = 33) was 52.4%, the “patients with SAEs regarded” value ([3]; schedule B, n = 10) was 17.2% and the “patients with fatal AEs” value ([3]; schedule B, n = 12) was 20.7%. For the same compound, the “patients with serious AEs (SAEs)” value ([3]; schedule B, n = 28) was 48.3%, the “time of treatment until pHH3 was reduced” value [4] was ≤ 1 h and the protein binding [5] was “dependent on the plasma concentrations of alpha-1-acid glycoprotein (AGP)”. The “level of caspase-cleaved CK-18 in plasma after infusion” value [6] was “no consistent trend”, the “best overall response SD, share of patients” value (advanced solid tumors; both treatment schedules) was “approximately 30%” and the objective response (advanced solid tumors; either treatment schedule) was “No patients”. For the same compound, the “antitumor activity of weekly and 2-weekly 24-h continuous infusion” value [7] was “similarly strong antitumor activity”, the “drug-related Alopecia, grade All” value [8] was 11 (17.5) n (%) and the “drug-related Fatigue, grade ≥3” value [8] was 1 (1.7) n (%). For the same compound, the “drug-related Nausea, grade ≥3” value [8] was 1 (1.6) n (%), the “drug-related alopecia, patients” value [8] was 19.8% and the “drug-related decreased appetite, patients” value [8] was 14.9%. The “drug-related diarrhea, patients” value [8] was 16.5%, the “drug-related fatigue, patients” value [8] was 31.4% and the “drug-related leukopenia, patients” value [8] was 28.9%. The “drug-related nausea, patients” value [8] was 24.0%, the “drug-related neutropenia, patients” value [8] was 33.1% and the “Patients with DLT” value ([9]; schedule A, 5 mg, n 3, first cycle) was 0. For the same compound, the “Patients with DLT” value ([9]; schedule A, 10 mg, n 7, first cycle) was 1, the “Patients with DLT” value ([9]; schedule A, 13.5 mg, n 3, first cycle) was 0 and the “Patients with DLT” value ([9]; schedule A, 18 mg, n 3, first cycle) was 0. For the same compound, the “Patients with DLT” value ([9]; schedule A, 24 mg, n 4, first cycle) was 0, the “Patients with DLT” value ([9]; schedule A, 32 mg, n 3, first cycle) was 0 and the “Patients with DLT” value ([9]; schedule A, 43 mg, n 5, first cycle) was 0. The “Patients with DLT” value ([9]; schedule A, 58 mg, n 3, first cycle) was 0, the “Patients with DLT” value ([9]; schedule A, 78 mg, n 7, first cycle) was 1 and the “Patients with DLT” value ([9]; schedule A, 105 mg, n 6, first cycle) was 1. The “Patients with DLT” value ([9]; schedule A, 125 mg (MTD), n 16 incl. expansion cohort, first cycle) was 1, the “Patients with DLT” value ([9]; schedule A, 140 mg, n 3, first cycle) was 2 and the “maximum tolerated dose (MTD)” value ([9]; schedule A: 24-h infusion Days 1 and 15 of a 4-week cycle) was 125 mg. For the same compound, the “Patients with DLT” value ([9]; schedule B, 13.5 mg, n 3, first cycle) was 0, the “Patients with DLT” value ([9]; schedule B, 18 mg, n 3, first cycle) was 0 and the “Patients with DLT” value ([9]; schedule B, 24 mg, n 3, first cycle) was 0. For the same compound, the “Patients with DLT” value ([9]; schedule B, 32 mg, n 4, first cycle) was 0, the “Patients with DLT” value ([9]; schedule B, 43 mg, n 3, first cycle) was 0 and the “Patients with DLT” value ([9]; schedule B, 58 mg, n 3, first cycle) was 0. The “Patients with DLT” value ([9]; schedule B, 78 mg, n 3, first cycle) was 0, the “Patients with retrospectively identified potential DLT” value ([9]; schedule B, 105 mg, n 6) was 2 and the “Patients with DLT” value ([9]; schedule B, 105 mg, n 6, first cycle) was 1^c. For the same compound, the “Patients with retrospectively identified potential DLT” value ([9]; schedule B, 125 mg, n 3) was 1, the “Patients with DLT” value ([9]; schedule B, 125 mg, n 3, first cycle) was 0^c and the “Patients with DLT” value ([9]; schedule B, 150 mg, n 3, first cycle) was 0. For the same compound, the “Patients with retrospectively identified potential DLT” value ([9]; schedule B, 180 mg, n 3) was 1, the “Patients with DLT” value ([9]; schedule B, 180 mg, n 3, first cycle) was 0^c and the “Patients with DLT” value ([9]; schedule B, 230 mg, second cohort n 3 (after 300 mg), first cycle) was 0. The “Patients with DLT” value ([9]; schedule B, 270 mg, n 5, first cycle) was 2, the “Patients with DLT” value ([9]; schedule B, 300 mg, n 3, first cycle) was 2 and the “maximum tolerated dose (MTD)” value ([9]; schedule B: 24-h infusion Day 1 of a 3-week cycle) was 230 mg. For the same compound, the “pHH3 in xenograft models” value ([10]; marker of Aurora B kinase inhibition) was “decrease in pHH3”, the “effect on tumor growth in xenograft models” value ([10]; tumor regression in some cases) was “dose-dependent inhibition of tumor growth” and the “polyploidy, share of cells” value (tumor cell lines) was “up to 80%”.
In the case of `Nc1ccn([C@@H]2O[C@H](CO)[C@@H](O)[C@@H]2O)c(=O)n1` [LDAC, cytosine arabinoside], the complete response rate [11] is given as 11.5%, the febrile neutropenia [11] is given as 19% and the stomatitis [11] is given as 15%.
For `O=C(O)c1ccc(Nc2ncc3c(n2)-c2ccc(Cl)cc2C(c2c(F)cccc2F)=NC3)cc1` [MLN8054], the dose-limiting toxicities [12] is given as “DLTs of liver enzyme elevations were observed”.
In the case of `CC(=O)NCC(=O)N1[C@@H]2CC[C@H]1c1ccc(Nc3ncc(C(F)(F)F)c(NC4CCC4)n3)cc12` [PF-03814735], the antitumor activity [1] is listed as “limited antitumor activity”.
For `COc1cc(Nc2ncc3c(n2)-c2ccc(Cl)cc2C(c2c(F)cccc2OC)=NC3)ccc1C(=O)O` [alisertib], the clinical activity ([1]; phase II study, preliminary evidence) is listed as “durable disease control in multiple cancer types”.
In the case of `CCN(CCCOc1ccc2c(Nc3cc(CC(=O)Nc4cccc(F)c4)n[nH]3)ncnc2c1)CCOP(=O)(O)O` [barasertib], the clinical activity ([1]; advanced solid tumors) is given as “limited activity in solid tumors”, the response rate ([11]; in combination with low-dose cytosine arabinoside (LDAC), AML) is given as 45% and the hematological response rate ([11]; monotherapy, phase I/II trials, AML) is given as 19–25%. For the same compound, the complete response rate [11] was 35.4%, the febrile neutropenia [11] was 67% and the stomatitis [11] was 71%.
For `CO[C@@H](C(=O)N1Cc2n[nH]c(NC(=O)c3ccc(N4CCN(C)CC4)cc3)c2C1)c1ccccc1` [danusertib], the clinical activity ([1]; advanced hematological malignancies) is listed as “promising clinical activity” and the clinical activity ([1]; phase I/II studies in advanced solid tumors) is listed as “limited activity”.
